In brackets after ≈: the same amount, converted by molar mass.
Key:
Escherichia coli [1] = assay: Antibacterial activity against Escherichia coli after 18 hrs by […]; format: functional
Method in brief: (§1)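 MIC by tube macrodilution. Test compounds dissolved in DMSO, serially diluted to final […]. Each tube received 24 h old inoculum, standard inoculum […]. Incubated 18 h at 37 °C. MIC read visually as the lowest concentration preventing visible growth.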

Escherichia coli [2] = assay: Antibacterial activity against Escherichia coli at 10 to 100 ug/mL after 18 hrs by disk diffusion method; format: functional
Method in brief: (§2)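 Disk diffusion. Bacteria were subcultured in BHI for 18 h at 37 °C, then suspended in saline to McFarland standard. The suspension was mixed with sterile antibiotic agar at 40 °C and poured into plates. Paper disks of 6.0 mm were placed on nutrient agar. DMSO stock was diluted to 10, 20, 25, 50 and 100 per mL and applied to the disks. A DMSO disk served as negative control. Inhibition zones in mm were read after 18 h at 36 °C.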

Salmonella typhimurium [3] = assay: Antibacterial activity against Salmonella Typhimurium after 18 hrs by […]; format: functional, Salmonella enterica subsp. enterica serovar Typhimurium; conditions: Salmonella enterica; method in brief: as §1
Streptococcus pyogenes [4] = assay: Antibacterial activity against Streptococcus pyogenes after 18 hrs by […]; format: functional; method in brief: as §1
Streptococcus pyogenes [5] = assay: Antibacterial activity against Streptococcus pyogenes at 10 to 100 ug/mL after 18 hrs by disk diffusion method; format: functional; method in brief: as §2
Staphylococcus aureus [6] = assay: Antibacterial activity against Staphylococcus aureus after 18 hrs by […]; format: functional; method in brief: as §1
Staphylococcus aureus [7] = assay: Antibacterial activity against Staphylococcus aureus at 10 to 100 ug/mL after 18 hrs by disk diffusion method; format: functional; method in brief: as §2
Salmonella typhimurium [8] = assay: Antibacterial activity against Salmonella Typhimurium at 10 to 100 ug/mL after 18 hrs by disk diffusion method; format: functional, Salmonella enterica subsp. enterica serovar Typhimurium; method in brief: as §2
Staphylococcus aureus [9] = assay: Antibacterial activity against Staphylococcus aureus at 30 ug after 18 hrs by disk diffusion method; format: functional; conditions: read-out: IZ
Method in brief: (§3)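 Amoxicillin […] disk, positive control in disk diffusion. Bacteria were subcultured in BHI for 18 h at 37 °C and suspended in saline to McFarland standard. Seeded antibiotic agar was poured into plates and 6.0 mm paper disks placed. Inhibition zone in mm was read after 18 h at 36 °C.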

Escherichia coli [10] = assay: Antibacterial activity against Escherichia coli at 30 ug after 18 hrs by disk diffusion method; format: functional; conditions: read-out: IZ; method in brief: as §3
Salmonella typhimurium [11] = assay: Antibacterial activity against Salmonella Typhimurium at 30 ug after 18 hrs by disk diffusion method; format: functional, Salmonella enterica subsp. enterica serovar Typhimurium; conditions: Salmonella enterica, read-out: IZ; method in brief: as §3
Streptococcus pyogenes [12] = assay: Antibacterial activity against Streptococcus pyogenes at 30 ug after 18 hrs by disk diffusion method; format: functional; conditions: read-out: IZ; method in brief: as §3

Compound | MIC (Escherichia coli [1]) [µg/mL] | inhibition zone (IZ) (Escherichia coli [2]) [mm] | MIC (Salmonella typhimurium [3]) [µg/mL] | MIC (Streptococcus pyogenes [4]) [µg/mL] | inhibition zone (IZ) (Streptococcus pyogenes [5]) [mm] | MIC (Staphylococcus aureus [6]) [µg/mL] | inhibition zone (IZ) (Staphylococcus aureus [7]) [mm] | inhibition zone (IZ) (Salmonella typhimurium [8]) [mm] | zone of inhibition at 30 µg/disc (Staphylococcus aureus [9]) [mm] | zone of inhibition at 30 µg/disc (Escherichia coli [10]) [mm] | zone of inhibition at 30 µg/disc (Salmonella typhimurium [11]) [mm] | zone of inhibition at 30 µg/disc (Streptococcus pyogenes [12]) [mm]
Cc1cccc(NC(=S)N/N=C2\CC[C@@]3(C)C(=CC[C@H]4[C@@H]5CC[C@H]([C@H](C)CCCC(C)C)[C@@]5(C)CC[C@@H]43)C2)c1 | 256 (≈ 467 µM) | 11.2 | 128 (≈ 234 µM) | 128 (≈ 234 µM) | 10.6 | 128 (≈ 234 µM) | 12.4 | 10.6 |  |  |  | 
Cc1ccc(NC(=S)N/N=C2\CC[C@@]3(C)C(=CC[C@H]4[C@@H]5CC[C@H]([C@H](C)CCCC(C)C)[C@@]5(C)CC[C@@H]43)C2)cc1 | 128 (≈ 234 µM) | 10.2 | 128 (≈ 234 µM) | 256 (≈ 467 µM) | 11.5 | 256 (≈ 467 µM) | 12.6 | 10.2 |  |  |  | 
Cc1ccccc1NC(=S)N/N=C1\CC[C@@]2(C)C(=CC[C@H]3[C@@H]4CC[C@H]([C@H](C)CCCC(C)C)[C@@]4(C)CC[C@@H]32)C1 | 128 (≈ 234 µM) | 14.2 | 128 (≈ 234 µM) | 64 (≈ 117 µM) | 12.8 | 64 (≈ 117 µM) | 14.2 | 12.4 |  |  |  | 
CC1(C)S[C@@H]2[C@H](NC(=O)[C@H](N)c3ccc(O)cc3)C(=O)N2[C@H]1C(=O)O [AMOXICILLIN] | 32 (≈ 87.6 µM) |  | 32 (≈ 87.6 µM) | 32 (≈ 87.6 µM) |  | 32 (≈ 87.6 µM) |  |  | 21 | 20 | 25.2 | 22.2
